The list is not random: actives were taken first. Their share in the collection is about 1.8%.
CHRM4 PAM = potentiates acetylcholine response at human M4 receptor. P08173. CHO-K1 hM4/Gqi5, Fluo-8 calcium fluorescence, ACh EC20; 0% = ACh EC20, 100% = maximal ACh. activation, % at 3 µM. 360,000 compounds, 0.4% hits. AID 624126;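 active = activation above its plate's cutoff, the mean activation of sample wells plus 3 SD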
Target sequence (P08173 whole entry, looked up): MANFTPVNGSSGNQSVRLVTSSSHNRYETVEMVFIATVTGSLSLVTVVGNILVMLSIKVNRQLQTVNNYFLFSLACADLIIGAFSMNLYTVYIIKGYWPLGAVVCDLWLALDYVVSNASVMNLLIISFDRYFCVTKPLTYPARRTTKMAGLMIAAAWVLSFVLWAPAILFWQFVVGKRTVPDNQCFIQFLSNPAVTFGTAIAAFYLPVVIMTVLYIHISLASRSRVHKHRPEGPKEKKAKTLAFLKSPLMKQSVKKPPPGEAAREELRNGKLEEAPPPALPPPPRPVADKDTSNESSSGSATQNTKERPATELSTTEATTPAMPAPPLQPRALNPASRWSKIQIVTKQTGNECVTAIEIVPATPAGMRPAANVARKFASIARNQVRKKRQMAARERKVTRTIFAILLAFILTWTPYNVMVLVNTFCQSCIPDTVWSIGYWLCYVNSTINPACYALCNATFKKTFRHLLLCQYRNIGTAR
CHRM5 PAM = positive allosteric modulators of human muscarinic M5 receptor | CHO-K1 hM5, Fluo-8 calcium, ACh EC20 PAM; 0% = ACh EC20, 100% = ACh EC100 | activation, % at 3 µM | 360,000 compounds, 0.3% hits;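 active = activation above the run cutoff, the mean activation of all test compounds plus 3 SD, cut at about 18% in these data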
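System: CHO-K1 cell line with stable human muscarinic M5 receptor expression | Also added: EC20 acetylcholine as agonist stimulus | Compound: One concentration, 3 µM final (nominal) | Timing: Fluo-8 loading 80 min at 37 °C plus 30 min room temperature | Measured by: Fluo-8 calcium dye fluorescence, kinetic read | Read-out basis: % activation, ACh-normalized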
M4 ag = agonists of human muscarinic M4 receptor (CHRM4). P08173. CHO-K1 hM4/Gqi5, Fluo-8 calcium fluorescence; vehicle 0%, full acetylcholine response 100%. activation, % at 3 µM. 360,000 compounds, 0.14% hits;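 active = activation above the run mean over all test wells plus 3 SD, cut at about 32% in these data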;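 also: peak over basal fluorescence ratio per well then scaled between controls; 0% = DMSO wells and 100% = acetylcholine at EC100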
CHRM4 antagonist = CHRM4 antagonism in calcium assay; 360,000 compounds, 0.73% hits; P08173; inhibition, % at 3 µM; AID 624125; CHO-hM4 cells, ACh EC80, Fluo-8 calcium fluorescence;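 active = inhibition above its plate's cutoff, the mean inhibition of sample wells plus 3 SD, cut at about 27% in these data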;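 also: 0% = acetylcholine EC80 with DMSO and 100% = DMSO without agonist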
M5 antag = antagonists of human muscarinic M5 receptor (CHRM5); CHO-hM5 cells, Fluo-8 calcium fluorescence, ACh EC80; 360,000 compounds, 0.59% hits; inhibition, % at 3 µM;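 active = inhibition above a per-plate cutoff, the mean of that plate's test compounds plus 3 SD, cut at about 27% in these data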;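 also: 0% = acetylcholine EC80 with DMSO and 100% = DMSO without agonist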
CHRM5 agonist = CHRM5 agonism in calcium assay; P08912; CHO-K1 hM5 cells, Fluo-8 calcium fluorescence; 0% DMSO wells, 100% maximal acetylcholine response; activation, % at 3 µM; 360,000 compounds, 0.19% hits; AID 624037;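 active = activation above the run's mean over test compounds plus 3 SD, cut at about 23% in these data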;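 also: signal is peak over basal fluorescence ratio across the kinetic read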
Starred values were filed as active, the others as inactive.

SMILES | CHRM4 PAM | CHRM5 PAM | M4 ag | CHRM4 antagonist | M5 antag | CHRM5 agonist
CC(C)(C)c1ccc(-n2ncc3c2CCCC3NC(=O)C2(C(N)=O)CC2)cc1 (stereo unspecified) | -4 | -13 | 12 | 16 | 28* | 3
O=C(c1ccc(Br)s1)N1CCc2ccccc2C1 | 3 | 19* | 1 | -2 | -4 | -7
Cc1ccccc1S(=O)(=O)N1[C@@H](c2ccc(F)cc2)C(C(=O)O)=CC[C@H]1c1ccc(Cl)cc1 | 0 | 0 | -1 | 0 | 14 | -5
CNc1ccc(Br)cc(C(=O)/C=C/c2ccc(Cl)cc2Cl)c1=O | 4 | 12 | 8 | 44* | 18 | 6
Cc1ccc(/C=C2\SC(=S)N(CCC(=O)N3CCOCC3)C2=O)cc1 | 1 | -3 | 1 | 5 | 10 | -5
Cc1cc([N+](=O)[O-])nn1CC(=O)Nc1ccccn1 | 25* | -1 | 1 | -2 | 8 | -3
CCN1C(=O)/C(=C/c2c(C)nn(C)c2C)SC1=S | 30* | -7 | 4 | 2 | 11 | -5
CCN(C(=O)CSc1nncs1)c1c(N)n(Cc2ccccc2)c(=O)[nH]c1=O | 2 | 29* | 1 | -17 | -7 | -2
CN(C)S(=O)(=O)c1cccc(NC(=O)CCCc2nc3ccccc3c(=O)[nH]2)c1 | 0 | 0 | -1 | -9 | 6 | -2
O=C(CC1CCC1)Nc1cccc2c([N+](=O)[O-])cccc12 | -11 | -11 | 0 | 8 | 28* | -7
Cc1ccc(C)c(-c2nnc(OCC(=O)Nc3cc(C)on3)c3ccccc23)c1 | 16* | 8 | 0 | -1 | -5 | 2
Cc1c(C(C)C)c(=O)n(-c2ccc(S(=O)(=O)NC3CCCCC3)cc2)n1C | -7 | -14 | 15 | 2 | 30* | 2
CCCCC1CCC(C(=O)N(CCOC)c2c(N)n(CC(C)C)c(=O)[nH]c2=O)CC1 (stereo unspecified) | 1 | -4 | 1 | 0 | 3 | 2
Cc1cc(C)n(/N=C/c2ccccc2O)c(=O)c1 | 10 | 25* | 1 | 9 | -19 | 3
C/C(=N\NC(=O)CSc1nc2ccccc2s1)c1ccco1 | 5 | 21* | 1 | 2 | 8 | 1
COC(=O)C1(C)CCCC2(C)C3CCC(C(C)C)C(CO)C3C(CO)CC12 (stereo unspecified) | -12 | -23 | 22 | 29* | 24 | 7
CNC(=O)N1c2ccccc2CCc2ccccc21 | -3 | 3 | 0 | -2 | 0 | -1
Oc1ccccc1Oc1ncc(Br)c(Cl)n1 | 5 | 4 | -1 | -1 | -4 | -8
COc1cccc(CNc2ccc(F)c([N+](=O)[O-])c2)c1O | -7 | -8 | 7 | 68* | 13 | 1
COc1ccc(-c2csc(C(O)c3ccc(F)c(F)c3)n2)cc1 (stereo unspecified) | -7 | -11 | 33* | 3 | 14 | 4
COc1ccc(NC(=S)NNc2ccc([N+](=O)[O-])cc2S(=O)(=O)Nc2ccc(C)cc2C)cc1 | -5 | -22 | 8 | 3 | 34* | 0
O=C(CCN1CCN(Cc2ccccc2)CC1)Nc1ccc(OCc2ccccc2)cc1 | -30 | -13 | 20 | 54* | 21 | 0
CCOC(=O)CC1CCCCN1C(=O)c1cc(COc2cccc3cnccc23)on1 (stereo unspecified) | -13 | -15 | 32* | 55* | 40* | 10
O=C(Nc1ccc(Cl)c(Cl)c1)OCc1cccnc1 | -17 | -16 | 17 | 34* | 31* | 5
CCOC(=O)c1ccc(NC(=O)c2cccc(S(=O)(=O)N3CCOCC3)c2)cc1 | -17 | -24 | 20 | 38* | 15 | 5
SMILES | CHRM4 PAM | CHRM5 PAM | M4 ag | CHRM4 antagonist | M5 antag | CHRM5 agonist
COc1cc(Cl)c(C)cc1NC(=O)CCCn1c(=O)oc2ccccc21 | 30* | 7 | 1 | -12 | 2 | -2
CCOc1cc(-c2noc(CCC(=O)NCC3CCCO3)n2)ccc1OC (stereo unspecified) | 1 | -4 | 1 | 0 | -2 | -3
O=C(COC(=O)/C=C/c1ccc(Cl)cc1)Nc1ccc2c(c1)OCCO2 | 34* | 16 | 3 | -14 | -4 | 0
CC1CN(C(=O)CCS(=O)(=O)c2ccccc2)CC(C)O1 (stereo unspecified) | 6 | -1 | 0 | -13 | 3 | -3
O=C(CCN1C(=O)C2CC=CCC2C1=O)Nc1nccs1 (stereo unspecified) | 3 | 1 | 1 | 0 | 3 | -3
O=C(Nc1ccc(Nc2ccccc2)cc1)c1ccc(Br)cc1 | 2 | -4 | 0 | 7 | 3 | 1
C=CC(C)(O)CCCC(C)CCCC(C)CCCC(C)C (stereo unspecified) | 3 | 2 | 1 | 0 | 1 | 2
Cc1sc2ncnc(NC3CCN(Cc4ccccc4)CC3)c2c1C | -18 | -29 | 11 | 19 | 29* | -8
CCOC(=O)c1ccc2ncc(C(=O)OCC)c(NCCCN3CCOCC3)c2c1 | 5 | 5 | 1 | 3 | -3 | -2
CSCC[C@H](NC(=O)[C@H](Cc1ccccc1)n1c(=O)[nH]c2ccccc2c1=O)C(=O)N[C@@H](Cc1ccccc1)C(=O)O | 3 | -2 | 0 | -3 | 4 | 1
O=C(CCC(=O)N1CCN(c2ccc(Cl)c(Cl)c2)CC1)c1ccccc1 | -9 | -15 | 11 | 17 | 27* | 3
C=CC[N+]1(CC#CCOC(c2ccccc2)c2ccccc2)CCOCC1 | -11 | 0 | 0 | 10 | 1 | -7
CCOC(=O)c1c(-c2ccc(C)o2)csc1NC(=O)CSc1nnnn1-c1ccccc1 | -8 | -5 | 9 | 30* | 7 | 0
COc1ccc(-c2csc(NC(=O)CSC(C)C(=O)Nc3cc(C)on3)n2)cc1OC (stereo unspecified) | -1 | -3 | 12 | -5 | -1 | 5
CCN(C1CCCCC1)S(=O)(=O)c1ccc(S(=O)(=O)NCCc2ccncc2)cc1 | -9 | -10 | 5 | 9 | -1 | 1
CC[C@]12c3[nH]c4ccc(Cl)cc4c3CCN1C(=O)[C@@H](CC(=O)NCc1ccc(OC)c(OC)c1)C[C@@H]2C(=O)N1CCN(C(=O)C2CC2)CC1 | -7 | 2 | 1 | 3 | -2 | -1
Cn1cccc1/C=N/n1c(-c2ccco2)n[nH]c1=S | 2 | -2 | 1 | -1 | 1 | -1
S=C(c1ccccc1)N1CCCc2ccccc21 | 38* | 6 | -3 | -12 | -10 | -5

Source: PubChem (The Scripps Research Institute Molecular Screening Center)
